Bioassay records from PubChem.
A selection: hits, their analogues and other compounds. The true share with any hit is near 2%.
CSN inh – inhibitors of CSN-mediated cullin deneddylation, primary screen, biochemical, fluorescence polarization, uHTS; Purified CSN, SCF-Nedd8-OG deneddylation; inhibition, % at 12.5 µM; AID 651999, 2013; 0.38% of 360,000 active;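 active means pattern-corrected inhibition above about 35%, with an unprinted fluorescence ratio check between 0.5 and 1.5, limit read from the data, passing the limit was not always enough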
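Material: purified human Csn5 enzyme expressed in HEK293T cells / Medium: Tris buffer pH 7.5, NaCl, DTT, Tween-20, trehalose, ovalbumin / Compound dosing: 12.5 µM single point / Schedule: 90 min incubation of compound, enzyme and substrate at room temperature / Signal: fluorescence polarization of the substrate / Control set: no-enzyme wells high, enzyme-with-substrate wells low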
ATG4B inh – ATG4B protease inhibitors, primary screen, biochemical, fluorescence, uHTS. Cysteine protease ATG4B (Homo sapiens), Q9Y4P1. ATG4B cleavage of LC3-PLA2, NBD-HPC fluorescence, 1 h. inhibition, % at 8.33 µM. 0.51% of 340,000 active. AID 504462, 2011; in the data active means inhibition above about 40%
TPT1 inhibitor – Candida albicans TPT1 enzyme inhibitors, primary screen, biochemical, fluorescence polarization | tRNA 2'-phosphotransferase TPT1 (Candida albicans SC5314) | inhibition, % at 5 µM | recombinant caTPT1, FP RNA substrate dephosphorylation | 0.81% of 300,000 active;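 active means inhibition above the mean of all tested compounds plus 3 SD, set per screening campaign, cut at about 24% in these data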
Rpn11 inh – Rpn11 (PSMD14) deubiquitinase inhibitors, primary screen, biochemical, fluorescence polarization, uHTS; inhibition, % at 20 µM; 26S proteasome non-ATPase regulatory subunit 14 (Homo sapiens), O00487; 0.59% of 360,000 active; human 26S proteasome, Ub4-pepOG fluorescence polarization; 20S core pre-blocked with epoxomicin;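 active means inhibition at 20 µM, scaled to each plate's controls, above about 33%, limit read from the data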
Target sequence (O00487 whole entry, looked up): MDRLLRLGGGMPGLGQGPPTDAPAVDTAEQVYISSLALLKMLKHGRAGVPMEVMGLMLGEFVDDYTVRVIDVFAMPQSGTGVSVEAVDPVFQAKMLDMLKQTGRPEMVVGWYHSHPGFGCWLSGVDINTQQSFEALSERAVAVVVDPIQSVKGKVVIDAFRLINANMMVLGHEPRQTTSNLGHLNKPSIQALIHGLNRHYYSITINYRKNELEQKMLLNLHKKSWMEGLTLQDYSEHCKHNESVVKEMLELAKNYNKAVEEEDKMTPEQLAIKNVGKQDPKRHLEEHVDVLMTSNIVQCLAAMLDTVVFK
SENP1 FRET inh – human SENP1 catalytic domain inhibitors, primary screen, biochemical, FRET, uHTS | inhibition, % at 10 µM | recombinant SENP1 catalytic domain, CyPet-SUMO1-YPet FRET cleavage | Sentrin-specific protease 1 (Homo sapiens), Q9P0U3 | 0.21% of 360,000 active | AID 624204, 2012;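 active means inhibition at least 30% at 10 µM, raw YFP signal under a set limit, fluorescence ratio 0.5 to 1.5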
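material = recombinant human SENP1 catalytic domain, His6-tagged | quantity = 20 pM enzyme | reagent = 25 nM SUMO1 FRET substrate | compound dosing = 10 µM single point, 0.5% DMSO | timing = 50 min enzyme reaction, room temperature, light-protected | detection = FRET, CFP and YFP emission | control set = no-enzyme low, enzyme-DMSO high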
HNF4A DNA FP – change in binding of human HNF4A to DNA, primary screen, biochemical, fluorescence polarization, FITC-DNA. activity change, % at 10 µM. 1 h. 0.3% of 360,000 active. Hepatocyte nuclear factor 4-alpha (Homo sapiens), P41235; in the data active means activity change above about 30%, passing the limit was not always enough
TPT1 inh confirm – Candida albicans TPT1 inhibitors, confirmation, biochemical, fluorescence polarization, triplicate. shares compounds with TPT1 inhibitor. recombinant caTPT1, RNase T1 coupled. inhibition, % at 5 µM. 74% of 2,400 active. AID 2149, 2009;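 active means inhibition above the primary screen limit, the mean inhibition of all tested compounds plus 3 SD, cut at about 25% in these data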
RNase T1 counter – RNase T1 inhibitors, counter-screen for TPT1 inhibitor project, biochemical, fluorescence polarization | inhibition, % at 5 µM | 83% of 2,400 active | RNase T1 cleavage, 1536-well | shares compounds with TPT1 inhibitor | AID 2153, 2009;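 active means inhibition above the solvent-only control well mean plus 3 SD, limit set per screening run, cut at about 23% in these data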;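 further: inhibitors block cleavage so intact labeled substrate keeps polarization high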
Target sequence (P00651 whole entry, looked up): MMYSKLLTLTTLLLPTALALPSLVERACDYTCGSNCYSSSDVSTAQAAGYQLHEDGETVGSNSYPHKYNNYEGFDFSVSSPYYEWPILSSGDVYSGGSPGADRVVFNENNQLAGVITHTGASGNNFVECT
Each line names hits and unclear results; the compound was inactive in the other large screens (follow-up assays come after a bar, where shown).

Oc1c(/C=N/c2ccccn2)sc2ccccc12	TPT1 inhibitor 45 | TPT1 inh confirm 57 | RNase T1 counter 67
CCOC(=O)C1CCN(C(c2cc3c(C)ccc(C)c3[nH]c2=O)c2nnnn2C2CCCCC2)CC1 (stereo not given)	none
N#Cc1ccccc1Cn1c(=O)n(Cc2ccc(C(=O)NCc3ccco3)cc2)c(=O)c2ccccc21	none
COc1ccc(SC[C@H](Cc2ccccc2)N2CC[C@@H](C(C)(C)C)CCC2=O)cc1	none (no result: TPT1 inhibitor)
O=C(Cn1c(O)c(/C=C2\C=Nc3ccccc32)sc1=O)N1CCOCC1	none
NC(=O)N/N=C/c1sc(=O)n(-c2ccccc2)c1Cl	TPT1 inhibitor 39 (not shown: Rpn11 inh) | TPT1 inh confirm 47 | RNase T1 counter 66
Cc1cc(C)c(C(=O)N(CCN(C)C)CC2CCCN(Cc3ccccc3F)C2)o1 (stereo not given)	none
COC(=O)[C@H]1[C@H]2C[C@@H]3c4[nH]c5cc(OC)ccc5c4CCN3C[C@H]2C[C@@H](OC(=O)c2cc(OC)c(OC)c(OC)c2)[C@@H]1OC	TPT1 inhibitor 41 | TPT1 inh confirm 45 | RNase T1 counter 58
COc1cc(/C=C2\C(=O)NN(c3ccccc3)C2=O)cc([N+](=O)[O-])c1O	none
Oc1c(C=Nc2ccc(Cl)cn2)sc2ccccc12	TPT1 inhibitor 31 | TPT1 inh confirm 39 | RNase T1 counter 49
CCOc1ccc(N2C(=O)CC(/C=C3/N(C)c4ccccc4C3(C)C)C2=O)cc1 (stereo not given)	TPT1 inhibitor 25 | TPT1 inh confirm inactive | RNase T1 counter 26
COC(=O)c1cc(C(=O)OCC(=O)N2CCCCC2)cc([N+](=O)[O-])c1	none (no result: TPT1 inhibitor)
COc1ccc(C(=O)c2nccc3cc(OC)c(OC)cc23)cc1OC	none (no result: TPT1 inhibitor)
O=C(Nc1nnc([C@H]2C[C@H](O)[C@@H](CO)O2)s1)C(c1ccccc1)c1ccccc1	none (no result: ATG4B inh, TPT1 inhibitor)
COc1cc2oc(=O)cc(CN3CCN(c4ccccc4F)CC3)c2cc1Cl	none (no result: ATG4B inh, TPT1 inhibitor)
COc1ccc(-c2nc3cc(C)c(Br)c(C)n3c2CC(C)(C)C)cc1OC	none (no result: ATG4B inh, TPT1 inhibitor)
O=C(N=c1ccn(-c2nc3ccccc3nc2NS(=O)(=O)c2ccc(Cl)cc2)cc1)c1cccs1	none
O=C(N/N=C/c1c(O)ccc2ccccc12)c1cccnc1	TPT1 inhibitor 64, HNF4A DNA FP 43 (not shown: Rpn11 inh) | TPT1 inh confirm 99 | RNase T1 counter 98
COc1cc(/C=C(\C#N)C(=O)Nc2ccccn2)ccc1O	TPT1 inhibitor 34 | TPT1 inh confirm 57 | RNase T1 counter 63
COCCCN(C(=O)C1CCC1)c1c(N)n(Cc2ccccc2)c(=O)[nH]c1=O	none (no result: TPT1 inhibitor)
CC(=O)Oc1ccc(-c2nc3ccccc3c(=O)o2)cc1	none
COC(=O)C1C2CC3c4[nH]c5cc(OC)ccc5c4CCN3CC2CC(OC2CCCCO2)C1OC (stereo not given)	none (no result: ATG4B inh, TPT1 inhibitor)
O=[N+]([O-])c1ccc(N2CCN(Cc3ccccc3)CC2)s1	TPT1 inhibitor 31 | TPT1 inh confirm 38 | RNase T1 counter 50
CCN1C=C(Cc2ccc(OC)cc2)C2=C(C1)C(c1ccc(OC)cc1)C(C#N)=C(N)O2 (stereo not given)	TPT1 inhibitor 44 | TPT1 inh confirm 27 | RNase T1 counter 35
CN1/C(=C/C2CC(=O)N(c3cccc4ccccc34)C2=O)C(C)(C)c2ccccc21 (stereo not given)	TPT1 inhibitor 38 (not shown: Rpn11 inh) | TPT1 inh confirm 54 | RNase T1 counter 68
